In ChEMBL document CHEMBL1671710, “Different classes of antibiotics differentially influence shiga toxin production” (2010):
In brackets after ≈: the same amount, converted by molar mass. Activity calls are given as the source filed them. The calls are words filed in the database; no cut-off is given here.

Experiments:
Escherichia coli [1] = assay: microbe, parasite or virus in culture; conditions: C600::933W
Escherichia coli [2] = assay: Antimicrobial activity against Escherichia coli O157:H7 PT-40 in stationary phase encoding Stx-2 gene by broth macrodilution assay
Escherichia coli [3] = assay: Antimicrobial activity against Escherichia coli O157:H7 185 encoding stx gene by broth microdilution method; format: functional, organism-based
Escherichia coli [4] = assay: Antimicrobial activity against Escherichia coli C600::H19B in stationary phase encoding Stx-1 gene by broth macrodilution assay
Escherichia coli [5] = assay: Antimicrobial activity against Escherichia coli O157:H7 PT-32 in stationary phase encoding Stx-1 and Stx-2 gene by broth macrodilution assay; format: functional
How it was run: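 Overnight MH-broth cultures (stationary phase) were diluted 1:1,000, then 1:200. 1 ml was mixed with 1.0 ml of antibiotic in MH broth, with trimethoprim:sulfamethoxazole at 1:5, and held overnight at 37°C with rotary aeration. MIC judged visually, corresponding to ∼10^7 CFU/ml.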

Escherichia coli [6] = assay: Antimicrobial activity against Escherichia coli C600::H19B in logarithmic phase encoding Stx-1 gene by broth macrodilution assay
Escherichia coli [7] = assay: Antimicrobial activity against Escherichia coli C600::933W in logarithmic phase encoding Stx-2 gene by broth macrodilution assay; format: functional
Escherichia coli [8] = assay: Antimicrobial activity against Escherichia coli O157:H7 PT-40 in logarithmic phase encoding Stx-2 gene by broth macrodilution assay; format: functional
Escherichia coli [9] = assay: Antimicrobial activity against Escherichia coli O157:H7 PT-32 in logarithmic phase encoding Stx-1 and Stx-2 gene by broth macrodilution assay

Row | Molecule | MIC (Escherichia coli [1]) [µg/mL] | MIC (Escherichia coli [2]) [µg/mL] | Activity (Escherichia coli [3]) | MIC (Escherichia coli [4]) [µg/mL] | MIC (Escherichia coli [5]) [µg/mL] | MIC (Escherichia coli [6]) [µg/mL] | MIC (Escherichia coli [7]) [µg/mL] | MIC (Escherichia coli [8]) [µg/mL] | MIC (Escherichia coli [9]) [µg/mL]
1 | CC1(C)S[C@@H]2[C@H](NC(=O)[C@H](N)c3ccccc3)C(=O)N2[C@H]1C(=O)O [AMPICILLIN] | 8 (≈ 22.9 µM) | 8 (≈ 22.9 µM) | Active | 8 (≈ 22.9 µM) | 4 (≈ 11.4 µM) | 4 (≈ 11.4 µM) |  |  | 
2 | CC[C@H]1OC(=O)[C@H](C)[C@@H](O[C@H]2C[C@@](C)(OC)[C@@H](O)[C@H](C)O2)[C@H](C)[C@@H](O[C@@H]2O[C@H](C)C[C@H](N(C)C)[C@H]2O)[C@](C)(O)C[C@@H](C)CN(C)[C@H](C)[C@@H](O)[C@]1(C)O [AZITHROMYCIN] | 2 (≈ 2.67 µM) | 2.6 (≈ 3.47 µM) |  | 2 (≈ 2.67 µM) | 2.6 (≈ 3.47 µM) | 2 (≈ 2.67 µM) | 2 (≈ 2.67 µM) | 4 (≈ 5.34 µM) | 2.6 (≈ 3.47 µM)
3 | CO/N=C(\C(=O)N[C@@H]1C(=O)N2C(C(=O)O)=C(CSc3nc(=O)c(O)nn3C)CS[C@H]12)c1csc(N)n1 [CEFTRIAXONE] | 0.03 (≈ 0.0541 µM) | 0.06 (≈ 0.108 µM) |  | 0.06 (≈ 0.108 µM) | 0.03 (≈ 0.0541 µM) | 0.03 (≈ 0.0541 µM) | 0.03 (≈ 0.0541 µM) | 0.06 (≈ 0.108 µM) | 0.03 (≈ 0.0541 µM)
4 | C[C@H]1c2cccc(O)c2C(=O)C2=C(O)[C@]3(O)C(=O)C(C(N)=O)=C(O)[C@@H](N(C)C)[C@@H]3[C@@H](O)[C@@H]21.O [DOXYCYCLINE] | 1 | 1 | Active | 0.5 | 0.5 | 0.25 | 0.5 | 1 | 1
5 | C[C@@H]1O[C@@H]1P(=O)(O)O [FOSFOMYCIN] | 2 (≈ 14.5 µM) | 16 (≈ 116 µM) |  | 0.5 (≈ 3.62 µM) | 16 (≈ 116 µM) | 2 (≈ 14.5 µM) | 2 (≈ 14.5 µM) | 16 (≈ 116 µM) | 16 (≈ 116 µM)
6 | CO[C@H]1/C=C/O[C@@]2(C)Oc3c(C)c(O)c4c(O)c(c(/C=N/N5CCN(C)CC5)c(O)c4c3C2=O)NC(=O)/C(C)=C\C=C\[C@H](C)[C@H](O)[C@@H](C)[C@@H](O)[C@@H](C)[C@H](OC(C)=O)[C@@H]1C [RIFAMPIN] | 8 (≈ 9.72 µM) | 16 (≈ 19.4 µM) |  | 16 (≈ 19.4 µM) | 2 (≈ 2.43 µM) | 4 (≈ 4.86 µM) | 8 (≈ 9.72 µM) | 4 (≈ 4.86 µM) | 4 (≈ 4.86 µM)
7 | Cc1cc(NS(=O)(=O)c2ccc(N)cc2)no1 [SULFAMETHOXAZOLE] | 0.03 (≈ 0.118 µM) | 0.13 (≈ 0.513 µM) |  | 0.03 (≈ 0.118 µM) | 0.13 (≈ 0.513 µM) | 0.004 (≈ 0.0158 µM) | 0.01 (≈ 0.0395 µM) | 0.13 (≈ 0.513 µM) | 0.13 (≈ 0.513 µM)
8 | GENTAMICIN |  |  |  |  | 0.25 |  | 0.25 | 0.25 | 
